Screens from PubChem BioAssay.
APP transl inh = APP translation inhibition; SH-SY5Y APP 5'UTR-luciferase reporter, luminescence; actives 0.82% (n = 190,000); AID 1285; inhibition, % at 2 µM;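 active = inhibition above a set limit, derived from the sample mean plus 3 SD, cut at about 45% in these data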
bCat nuc transl = beta-catenin nuclear translocation modulation. HeLa beta-catenin nuclear translocation, immunofluorescence imaging. nuclear translocation activity, % at 5 µM. actives 0.3% (n = 190,000);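 active = nuclear translocation activity above 50% at 5 µM, with a well cell count of 50 or more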;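 note: per-cell ratio of nuclear to cytoplasmic median beta-catenin stain intensity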
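Test system: human HeLa cell line; Doses: 5 µM primary, 0.02–20 µM confirmation; Incubation: 24 h compound exposure, 37°C; Detection: beta-catenin immunofluorescence imaging with DAPI; Read-out: beta-catenin nuclear/cytoplasmic ratio, % activation.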
Lmaj promast = inhibitors of Leishmania major promastigote growth. Leishmania major promastigotes, resazurin fluorescence viability. inhibition, % at 10 µM. actives 9% (n = 200,000); in the data active = inhibition above about 50%;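 note: promastigotes grown with compound for 44 hours at 28 °C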
MT stabilize HCS = microtubule stabilization, imaging screen | HeLa tubulin immunostaining HCS, 24 h; share of cells brighter than vehicle mean+2SD | % tubulin-high responders, % at 10 µM | actives 0.83% (n = 200,000) | AID 2205;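 active = plate Z-score above 3 for both tubulin-high and condensed-nucleus cell shares, with cell loss under 80%, at 10 µM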;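 note: anti alpha tubulin signal scored within the nucleus-defined area of each cell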
BaF3 parental = reduces parental Ba/F3 cell viability, JAK2V617F counter-screen; actives 1.1% (n = 220,000); CellTiter-Glo ATP luminescence; inhibition, % at 5.6 µM;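 active = inhibition above a per-campaign cutoff, the mean inhibition of all tested compounds plus 3 SD, cut at about 27% in these data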
Ba/F3 V617F tox = lowers viability of Ba/F3 cells expressing EpoR and JAK2V617F | ATP luminescence | inhibition, % at 5.6 µM | actives 1.1% (n = 220,000);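 active = inhibition above the campaign mean plus 3 SD over all tested compounds, cut at about 24% in these data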;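 note: cytokine-independent growth of Ba/F3 cells driven by EpoR plus mutant JAK2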
Each line names hits and unclear results; the compound was inactive in the other large screens. Compounds with a hit are over-represented: about 9.6% of the library has one in this group of screens.

C=CCNC(=S)NNC(=O)CCC(O)CCCCC (centres undefined)	none (no result: bCat nuc transl)
O=c1c2sc3nc(N4CCOCC4)c4c(c3c2ncn1-c1ccccc1)CCCC4	none
COc1ccc(C2C(C(C)=O)=C(O)C(=O)N2c2ccc(Br)cn2)cc1 (centres undefined)	none
COc1ccccc1N1CCN(C(=O)c2coc(=O)c(Br)c2)CC1	none (no result: APP transl inh, Lmaj promast, MT stabilize HCS)
Cc1ccc(N2NC(C)(c3cccs3)NC2=S)cc1 (centres undefined)	Lmaj promast 89
CCOC(=O)c1c(-c2ccccc2Cl)csc1NC(=O)c1cc(S(=O)(=O)N2CCOCC2)ccc1C	Lmaj promast 83 (no result: bCat nuc transl)
O=C(CC1Oc2ccccc2NC1=O)NCc1ccccc1 (centres undefined)	none (no result: bCat nuc transl)
CN(C)CCn1c2ccccc2c2nc3ccc([N+](=O)[O-])cc3cc21	BaF3 parental 71, Ba/F3 V617F tox 87 (no result: APP transl inh, Lmaj promast, MT stabilize HCS)
O=C(NCc1ccc2c(c1)OCO2)C1CCCN1C(=O)Nc1cccc(F)c1 (centres undefined)	none
CCC1(C)Cc2sc3c(=O)[nH]c(=S)[nH]c3c2CO1 (centres undefined)	none
N#Cc1c2c(c(NCCCN3CCOCC3)n3c1nc1ccccc13)CCC2	Lmaj promast 63
CCC1CCCCN1CCNC(=O)C1CCN(S(=O)(=O)c2c(C)noc2C)CC1 (centres undefined)	Lmaj promast 77 (no result: bCat nuc transl)
O=C(Cc1ccccc1)Nc1ccccc1C(=O)Nc1ccccc1	Lmaj promast 65
CN(CCC#N)C(=O)COC(=O)c1ccc(Cl)c(S(=O)(=O)N(C)c2ccccc2)c1	none
COCCn1c(C)cc(C(=O)CSc2cc(C)c3ccc(OC)cc3n2)c1C	none
COc1cc(C(=O)N/N=C(\C)c2ccc3c(c2)OCO3)cc(OC)c1OC	APP transl inh 91, MT stabilize HCS 20, BaF3 parental 72, Ba/F3 V617F tox 73
COc1ccc(-c2cc(C(=O)NN)[nH]n2)cc1	APP transl inh 84
CCCCN1CCc2c1nc1ccc(Br)cc1c2N	Lmaj promast 100.8 (no result: bCat nuc transl)
O=C(CCN1Cc2ccccc2C1)c1ccc2c(c1)OCCO2	Lmaj promast 83
S=c1[nH]nc(-c2cccnc2)n1C1CCCCC1	Lmaj promast 53
CC1(C)C(CO)=CC(=O)C2=C1SCC(=O)N2	none (no result: bCat nuc transl)
COc1cc(Cl)c(C)cc1NC(=O)CCCn1c(=O)oc2ccccc21	Lmaj promast 53
N#CC1=C(SCc2ccccc2)NC(=O)CC1c1ccc(O)cc1 (centres undefined)	none (no result: bCat nuc transl)
Cc1ccc(NC(=O)[C@@H]2CCCN2S(=O)(=O)c2ccccc2C(F)(F)F)cc1S(=O)(=O)N1CCOCC1	Lmaj promast 98
Cc1noc(C)c1S(=O)(=O)Nc1ccccc1N1CCOCC1	none (no result: APP transl inh, Lmaj promast, MT stabilize HCS)
O=C(Cn1c(C(F)(F)F)nc2ccccc21)N/N=C/c1ccco1	none
CCc1ccc(/C=c2\s/c(=C\C(=O)C(C)(C)C)[nH]c2=O)cc1	none
CC1CCCCN1CC(=O)Nc1sc2c(c1C#N)CCC2 (centres undefined)	none
COc1cccc(NC(=S)N(CCc2c(C)[nH]c3ccccc23)Cc2cccs2)c1	none
Oc1[nH]c2ccccc2c1C1=NCCCCC1	none
Cc1cccc(NC(=O)CC23CC4CC(C2)CC(n2nnc(C)n2)(C4)C3)c1	Lmaj promast 55
COc1ccc(Br)cc1/C=C/C(=O)Nc1c(C)cccc1C	Lmaj promast 62
CN1c2ccccc2Oc2nnc(Cl)cc21	none
COc1ccc(C2NC(=S)NC3=C2CCc2cc(OC)ccc23)cc1 (centres undefined)	Lmaj promast 63
CN(C)C(/C=C/Nc1ccc([N+](=O)[O-])cc1)=C(C#N)C#N	none
COc1ccc(CCN2CC(O)=C(c3nc(C)cs3)C2=N)cc1OC	none
CCOC(=O)c1cc2c(ccn2-c2ccc(F)cc2)n1CC(=O)NC(C)(C)C	BaF3 parental 90
O=Cc1[nH]c2ccccc2c1N(C(=O)CCl)c1ccc([N+](=O)[O-])cc1	none (no result: APP transl inh, Lmaj promast, MT stabilize HCS)
Cc1cc(/C=N/NC(N)=S)c(C)n1-c1ccc(Cl)c(Cl)c1	Lmaj promast 100.4 (no result: bCat nuc transl)
COc1ccccc1-c1nnc(SCc2nc3ccccc3s2)n1C	none
Cc1ccc(CN2CCN(C/C(Cl)=C/c3ccccc3)CC2CCO)o1 (centres undefined)	Lmaj promast 78
CN(C)C(=O)C12CCC(C)(C(=O)C1Br)C2(C)C (centres undefined)	none (no result: APP transl inh, Lmaj promast, MT stabilize HCS)
Cc1ccc(C)c(CN2C(=O)COc3ccc(C(=O)c4ccccc4C(=O)O)cc32)c1	Lmaj promast 100
COc1cc(/C=N/NC(=O)c2c(-c3ccccc3)noc2C)ccc1O	none
O=C(Nc1nc(-c2cccs2)c(-c2ccccc2)s1)c1ccco1	none
O=C(CCC1CCCC1)Nc1ccc(Br)cn1	none
O=C(Nc1ccc(NC(=O)c2cccs2)cc1Cl)c1ccco1	none
O=S(=O)(c1ccc(Cl)cc1)N1CCC(n2cccc2)CC1	none (no result: APP transl inh, Lmaj promast, MT stabilize HCS)
CCN(CC)S(=O)(=O)c1ccc2[nH]cc(C(=O)NCCC3=CCCCC3)c(=O)c2c1	Lmaj promast 81, MT stabilize HCS 33
CC(=O)Nc1ccc(Nc2ccc(S(=O)(=O)C(F)(F)F)cc2[N+](=O)[O-])cc1	Lmaj promast 56
CSc1cccc(NC(=S)N(Cc2ccc(C)cc2)Cc2ccccn2)c1	Lmaj promast 97 (no result: bCat nuc transl)
Cc1ccc2c(c1)c1c(n2C)-c2[nH]ncc2CC1	Lmaj promast 98.7
Cc1ccccc1NC1=NC(C)(C)N=C(N)N1	none
COc1ccc(/C=C2/C(=O)OCc3cc(OC)c(OC)cc32)cc1	APP transl inh 82, MT stabilize HCS 20, BaF3 parental 28, Ba/F3 V617F tox 57
CCN(CC)S(=O)(=O)c1ccc(Cl)c(C(=O)OC)c1	Lmaj promast 61
Cc1ccccc1C(=O)N1CCN(c2ccccn2)CC1	none
CNC(=O)c1ccc(-c2ccc(F)cc2)s1	none (no result: bCat nuc transl)
CCCN(CC(=O)Nc1ccccc1C)C(=O)CCl	Lmaj promast 53
Cc1ccc(C(=O)Nc2ccc(S(=O)(=O)N3CCOCC3)cc2)cc1	none
N#C/C(=C/c1ccc(-c2ccc(Br)cc2)o1)C(=O)NC1CCCCC1	Lmaj promast 80.7
CN1CCC(N(C)CC(=O)Nc2ccc3c(c2)OC(F)(F)O3)CC1	none (no result: APP transl inh, Lmaj promast, MT stabilize HCS)
O=C(NCc1csc(-c2cccs2)n1)c1ccsc1	none (no result: APP transl inh, Lmaj promast, MT stabilize HCS)
CCn1nc(C)c(CN2CCCC(CO)(Cc3cccc(Cl)c3)C2)c1C (centres undefined)	Lmaj promast 53
